Results taken from ChEMBL document CHEMBL2034918, “Synthesis and cytotoxic activity of new acridine-thiazolidine derivatives” (Bioorg Med Chem, 2012).
Activity calls are given as the source filed them. No cut-off for these calls is given here.

Tests used:
Nucleic Acid [1] = experiment: Binding affinity to calf thymus dsDNA in biosensor assessed as oxidation of exposed bases at 10^-4 M by differential pulse voltametry; format: nucleic-acid assay; conditions: Bos taurus
Summary of the method: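 Glassy carbon electrode polished with alumina, then pretreated by five cyclic scans 0 to +1.4 V in acetate buffer pH 4.5. Electrode coated with a dsDNA gel layer, then 20 µL of 10⁻⁴ M ethanolic compound added with drying. DPV in acetate buffer from 0 to 1.4 V: pulse amplitude 50 mV, pulse width 70 ms, step 2 mV, scan rate 5 mV/s, 25 °C. An untreated dsDNA electrode served as blank.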

Nucleic Acid [2] = experiment: Binding affinity to calf thymus ssDNA in solution assessed as oxidation of exposed bases at 10^-4 M by differential pulse voltametry; format: nucleic-acid assay; conditions: Bos taurus
Summary of the method: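 ssDNA made by dissolving dsDNA (3.0 mg/mL) in 1 M HCl with heating for 1 h. Compound was incorporated into a carbon paste electrode; blank paste contained ethanol only. DPV at pH 4.5 in ssDNA solution (1.0 × 10⁻⁴ M): equilibration 5 s, step 2 mV, pulse amplitude 50 mV, scan rate 5 mV/s.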

[3] = Haemolysis in mouse erythrocytes at 200 ug/mL after 30 mins by spectrophotometry; format: ADME, cell-based; conditions: erythrocyte, 0.5 h
Summary of the method: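 Mouse erythrocytes used as a 2% suspension in 0.85% NaCl with 10 mM CaCl₂. Compounds tested across 1.5–200 µg/mL with 1% Triton X-100 as positive control. Incubated 30 min at room temperature, then centrifuged. Released haemoglobin in the supernatant measured at 540 nm.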

OVCAR-8 = experiment: Antiproliferative activity against human OVCAR8 cells after 72 hrs by MTT assay; format: functional, cell-based; conditions: OVCAR-8, 72 h
Summary of the method: (§1)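 Cancer lines kept in RPMI-1640 with 10% foetal bovine serum, 2 mM glutamine, penicillin/streptomycin, 37 °C, 5% CO₂. Seeded at 0.7 × 10⁵ cells/well (adherent) or 0.3 × 10⁶ cells/mL (suspension). After 24 h, compounds in DMSO added at 0.048–25 µg/mL for 72 h. Medium then replaced with 0.5 mg/mL MTT for 3 h. Formazan dissolved in DMSO, absorbance read at 595 nm.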

SF-295 = experiment: Antiproliferative activity against human SF295 cells after 72 hrs by MTT assay; format: functional, cell-based; conditions: SF-295, 72 h; summary of the method: as §1
HL-60 = experiment: Antiproliferative activity against human HL60 cells after 72 hrs by MTT assay; format: functional, cell-based; conditions: HL-60, 72 h; summary of the method: as §1
LNCaP = experiment: Cytotoxicity against human LNCAP cells after 24 hrs by MTT assay; format: functional, cell-based
PC-3 [4] = experiment: Cytotoxicity against human PC3 cells after 24 hrs by MTT assay; format: functional, cell-based; conditions: PC-3, 24 h
V79 [5] = experiment: Selectivity ratio of IC50 for chinese hamster V79 cells to IC50 for human SF295 cells
PBMC = experiment: Cytotoxicity against human PBMC after 72 hrs by alamar blue assay; format: cell-based
Summary of the method: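 PBMC isolated from heparinised blood of healthy non-smoking donors by Ficoll-Hypaque density gradient. Cultured in RPMI-1640 with 20% FBS, glutamine, antibiotics and 2% phytohaemagglutinin at 37 °C, 5% CO₂. Plated at 3 × 10⁵ cells/mL; compounds in DMSO added at 0.048–25 µg/mL after 24 h, 72 h exposure. Alamar blue (resazurin) added 24 h before the end; absorbance read at 570 and 595 nm. IC50 by nonlinear regression.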

V79 [6] = experiment: Cytotoxicity against chinese hamster V79 cells after 72 hrs by MTT assay; format: cell-based; conditions: Cricetulus griseus, V79, 72 h
Summary of the method: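 V79 Chinese hamster lung fibroblasts grown in MEM with Earle's salts, 10% foetal bovine serum, 2 mM glutamine, penicillin/streptomycin, 37 °C, 5% CO₂. Seeded at 0.7 × 10⁵ cells/well. Compounds in DMSO added at 0.048–25 µg/mL after 24 h and left 72 h. MTT 0.5 mg/mL for 3 h, formazan in DMSO read at 595 nm. IC50 by nonlinear regression, two experiments in duplicate.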

MDA-MB-435 = experiment: Antiproliferative activity against human MDA-MB-435 cells after 72 hrs by MTT assay; format: functional, cell-based; conditions: MDA-MB-435, 72 h; summary of the method: as §1
UACC-62 = experiment: Antiproliferative activity against human UACC62 cells after 72 hrs by MTT assay; format: functional, cell-based; conditions: UACC-62, 72 h; summary of the method: as §1
PC-3 [7] = experiment: Antiproliferative activity against human PC3 cells after 72 hrs by MTT assay; format: functional, cell-based; conditions: PC-3, 72 h; summary of the method: as §1
COLO 205 = experiment: Antiproliferative activity against human COLO205 cells after 72 hrs by MTT assay; format: functional, cell-based; conditions: COLO 205, 72 h; summary of the method: as §1
HCT-15 = experiment: Antiproliferative activity against human HCT15 cells after 72 hrs by MTT assay; format: functional, cell-based; conditions: HCT-15, 72 h; summary of the method: as §1
SW-620 = experiment: Antiproliferative activity against human SW620 cells after 72 hrs by MTT assay; format: functional, cell-based; conditions: SW-620, 72 h; summary of the method: as §1
CCRF-CEM = experiment: Antiproliferative activity against human CEM cells after 72 hrs by MTT assay; format: functional, cell-based; summary of the method: as §1
HCT-8 = experiment: Antiproliferative activity against human HCT8 cells after 72 hrs by MTT assay; format: functional, cell-based; conditions: HCT-8, 72 h; summary of the method: as §1
K562 = experiment: Antiproliferative activity against human K562 cells after 72 hrs by MTT assay; format: functional, cell-based; conditions: K562, 72 h; summary of the method: as §1
DU-145 = experiment: Antiproliferative activity against human DU145 cells after 72 hrs by MTT assay; format: functional, cell-based; conditions: DU-145, 72 h; summary of the method: as §1
MX1 = experiment: Antiproliferative activity against human MX1 cells after 72 hrs by MTT assay; format: functional, cell-based; conditions: MX1, 72 h; summary of the method: as §1
Hs-578T = experiment: Antiproliferative activity against human Hs578T cells after 72 hrs by MTT assay; format: functional, cell-based; summary of the method: as §1
MDA-MB-231 = experiment: Antiproliferative activity against human MDA-MB-231 cells after 72 hrs by MTT assay; format: functional, cell-based; conditions: MDA-MB-231, 72 h; summary of the method: as §1

## CCOC(=O)/C(C#N)=C/c1c2ccccc2nc2ccccc12
Nucleic Acid [1]
  Activity: Active
Nucleic Acid [2]
  Activity: Active
[3]
  Activity: Non-toxic
OVCAR-8
  IC50: 23.3 µM
SF-295
  IC50: 54.7 µM
HL-60
  IC50: 4.07 µM

## Cc1c(C)c2c(c(C)c1O)CCC(C)(COc1ccc(CC3SC(=O)NC3=O)cc1)O2 (stereo unspecified) [TROGLITAZONE]
LNCaP
  IC50: 22 µM
PC-3 [4]
  IC50: 30 µM

## O=C1SC(=Cc2c3ccccc3nc3ccccc23)C(=O)N1Cc1ccc(F)cc1 (mixture of isomers)
Nucleic Acid [1]
  Activity: Active
Nucleic Acid [2]
  Activity: Active
V79 [5]
  Ratio IC50: 5.9
[3]
  Activity: Non-toxic
PBMC
  IC50: > 60.3 µM
V79 [6]
  IC50: 32.7 µM
MDA-MB-435
  IC50: 14.1 µM
OVCAR-8
  IC50: 9.3 µM
UACC-62
  IC50: 9.5 µM
SF-295
  IC50: 5.6 µM
PC-3 [7]
  IC50: 27.1 µM
COLO 205
  IC50: 23 µM
HCT-15
  IC50: 58 µM
SW-620
  IC50: 31.3 µM
CCRF-CEM
  IC50: > 60.3 µM
HCT-8
  IC50: 5.6 µM
HL-60
  IC50: > 60.3 µM
K562
  IC50: > 60.3 µM

## COc1cc(NS(C)(=O)=O)ccc1Nc1c2ccccc2nc2ccccc12 [AMSACRINE]
PBMC
  IC50: 21.7 µM
V79 [6]
  IC50: 5.8 µM
OVCAR-8
  IC50: 1.4 µM
DU-145
  IC50: 0.3 µM
SF-295
  IC50: 0.5 µM
PC-3 [7]
  IC50: 3.3 µM
COLO 205
  IC50: 1.1 µM
HCT-15
  IC50: 0.3 µM
SW-620
  IC50: 0.3 µM
HCT-8
  IC50: 0.3 µM
HL-60
  IC50: 0.08 µM

## Cc1ccc(CN2C(=O)S/C(=C\c3c4ccccc4nc4ccccc34)C2=O)cc1
Nucleic Acid [1]
  Activity: Active
Nucleic Acid [2]
  Activity: Active
V79 [5]
  Ratio IC50: 3.7
[3]
  Activity: Non-toxic
PBMC
  IC50: > 60.9 µM
V79 [6]
  IC50: 28.5 µM
MDA-MB-435
  IC50: 15.6 µM
OVCAR-8
  IC50: 19.7 µM
UACC-62
  IC50: 21.1 µM
DU-145
  IC50: > 60.9 µM
SF-295
  IC50: 7.8 µM
MX1
  IC50: > 60.9 µM
PC-3 [7]
  IC50: 17.7 µM
Hs-578T
  IC50: > 60.9 µM
COLO 205
  IC50: 46.4 µM
MDA-MB-231
  IC50: > 60.9 µM
HCT-15
  IC50: 29.2 µM
SW-620
  IC50: 26.8 µM
CCRF-CEM
  IC50: > 60.9 µM
HCT-8
  IC50: 7.4 µM
HL-60
  IC50: > 60.9 µM
K562
  IC50: > 60.9 µM

## Cc1c(C)c2c(c(C)c1O)CCC(C)(COc1ccc(/C=C3/SC(=O)NC3=O)cc1)O2 (stereo unspecified)
LNCaP
  IC50: 14 µM
PC-3 [4]
  IC50: 20 µM

## O=C1SC(=Cc2c3ccccc3nc3ccccc23)C(=O)N1Cc1ccc(Br)cc1 (mixture of isomers)
Nucleic Acid [1]
  Activity: Active
Nucleic Acid [2]
  Activity: Active
V79 [5]
  Ratio IC50: 3.1
[3]
  Activity: Non-toxic
PBMC
  IC50: > 52.6 µM
V79 [6]
  IC50: 22.6 µM
MDA-MB-435
  IC50: 25.9 µM
OVCAR-8
  IC50: 37.2 µM
UACC-62
  IC50: 50.7 µM
SF-295
  IC50: 7.2 µM
PC-3 [7]
  IC50: 8.6 µM
COLO 205
  IC50: > 52.6 µM
HCT-15
  IC50: 19.8 µM
SW-620
  IC50: 35.5 µM
CCRF-CEM
  IC50: > 52.6 µM
HCT-8
  IC50: 11.2 µM
HL-60
  IC50: > 52.6 µM
K562
  IC50: > 52.6 µM

## O=C1S/C(=C\c2c3ccccc3nc3ccccc23)C(=O)N1Cc1ccc(Cl)cc1
Nucleic Acid [1]
  Activity: Active
Nucleic Acid [2]
  Activity: Active
V79 [5]
  Ratio IC50: 3.1
[3]
  Activity: Non-toxic
PBMC
  IC50: > 58 µM
V79 [6]
  IC50: 17.9 µM
MDA-MB-435
  IC50: 22.2 µM
OVCAR-8
  IC50: 5.7 µM
UACC-62
  IC50: 29 µM
DU-145
  IC50: 9.5 µM
SF-295
  IC50: 5.8 µM
MX1
  IC50: > 58 µM
PC-3 [7]
  IC50: 13 µM
Hs-578T
  IC50: > 58 µM
COLO 205
  IC50: 6.3 µM
MDA-MB-231
  IC50: > 58 µM
HCT-15
  IC50: 21.5 µM
SW-620
  IC50: 20.1 µM
CCRF-CEM
  IC50: > 58 µM
HCT-8
  IC50: 8.3 µM
HL-60
  IC50: > 58 µM
K562
  IC50: > 58 µM
